# Published values collected from several papers.
# Protocols differ between the studies behind these lines.
# Organism: Nakaseomyces glabratus
# Effect on: microbial growth
SMILES,assay,test system,conditions,MIC
C[C@@H]1[C@H](O)[C@@H](C)/C=C/C=C/C=C/C=C/C=C/C=C/C=C/[C@H](O[C@@H]2O[C@H](C)[C@@H](O)[C@H](N)[C@@H]2O)C[C@@H]2O[C@](O)(C[C@@H](O)C[C@@H](O)[C@H](O)CC[C@@H](O)C[C@@H](O)CC(=O)O[C@H]1C)C[C@H](O)[C@H]2C(=O)O,broth dilution,,,1.25 µg/mL
OC(Cn1cncn1)(Cn1cncn1)c1ccc(F)cc1F,,,clinical isolate,4 µg/mL
COc1cc(NC(C)CCCN)c2nc(C(C)(C)C)ccc2c1Oc1ccc(Cl)c(Cl)c1 (centres unmarked),broth dilution,ATCC90030,,20 µg/mL
OC(Cn1cncn1)(Cn1cncn1)c1ccc(F)cc1F,broth dilution,MY1381,,8 µg/mL
C[C@@H]1[C@H](O)[C@@H](C)/C=C/C=C/C=C/C=C/C=C/C=C/C=C/[C@H](O[C@@H]2O[C@H](C)[C@@H](O)[C@H](N)[C@@H]2O)C[C@@H]2O[C@](O)(C[C@@H](O)C[C@@H](O)[C@H](O)CC[C@@H](O)C[C@@H](O)CC(=O)O[C@H]1C)C[C@H](O)[C@H]2C(=O)O,broth dilution,ATCC90030,,0.63 µg/mL
CCCCCCCCCCCCCCN1CCNCC1,broth dilution,ATCC2001,48 h,0.975 µg/mL
COc1cc(-c2ccc(C(C)(C)C)cc2)cc(C(C)C#Cc2c(C)nc(N)nc2N)c1 (centres unmarked),resazurin,,,207 µg/mL
CCCCCCCCOc1c(OC)cc(NC(C)CCCNC(=O)C2CCCN2)c2nc(C(C)(C)C)ccc12 (centres unmarked),broth dilution,ATCC90030,,20 µg/mL
OC(CNCCN1CCOCC1)(Cn1cncn1)c1ccc(F)cc1F (centres unmarked),broth dilution,ATCC2001,48 h,31.3 µg/mL
C[C@@H]1[C@H](O)[C@@H](C)/C=C/C=C/C=C/C=C/C=C/C=C/C=C/[C@H](O[C@@H]2O[C@H](C)[C@@H](O)[C@H](N)[C@@H]2O)C[C@@H]2O[C@](O)(C[C@@H](O)C[C@@H](O)[C@H](O)CC[C@@H](O)C[C@@H](O)CC(=O)O[C@H]1C)C[C@H](O)[C@H]2C(=O)O,,ATCC90030,,0.68 µM
CCCCCCCCCCN1CCNCC1,broth dilution,ATCC2001,48 h,7.8 µg/mL
CCCCCOc1c(OC)cc(NC(C)CCCNC(=O)C(N)C(C)CC)c2nc(C(C)(C)C)ccc12 (centres unmarked),broth dilution,ATCC90030,,> 20 µg/mL
CCC(C#Cc1c(C)nc(N)nc1N)c1cc(OC)c(OC)c(OC)c1 (centres unmarked),resazurin,,,89 µg/mL
Fc1ccc(C2(Cn3cncn3)CO2)c(F)c1 (centres unmarked),broth dilution,ATCC2001,48 h,> 31.3 µg/mL
